Values after ≈ are worked out from the molar mass of the structure shown.
Columns and labels:
Vero = test: Cytotoxicity against Vero cells after 3 days by Alamar Blue assay; type: cell-based; conditions: Chlorocebus sabaeus, 72 h
Outline: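 Vero (African green monkey kidney epithelial) cells were grown without CO₂ in L15 with antibiotics and heat-inactivated calf serum. Cells in medium with 2X Alamar Blue were added at 1.3×10^4 cells/well to 2-fold serial drug dilutions. Plates were incubated 3 days at 37 °C, and IC50 was calculated per the manufacturer's directions.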

[1] = test system: Mycobacterium tuberculosis; test: […]; type: functional
Outline: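 Strains were grown at 37 °C in 7H9 Middlebrook broth with 10% OADC, 0.05% Tween and 0.2% glycerol. Compounds were dissolved in DMSO and serially diluted 2-fold, then bacteria were added. Plates were incubated 6 days at 37 °C, then 24 h more with Alamar Blue. MIC was the lowest concentration (μg/mL) that prevented the colour change. Run in triplicate.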

SMILES	IC50 (Vero) [mg/L]	MIC ([1]; H37Rv, 144 h) [mg/L]	MIC ([1]; W210, 144 h) [mg/L]
COc1ccc(C(=O)Nc2cc3nc(C4CCCCC4)[nH]c3cc2N(C)C)cc1	> 100	0.31 (≈ 0.79 µM)	
Cc1ccc(C(=O)Nc2cc3nc(C4CCCCC4)[nH]c3cc2N(C)C)cc1	> 100	0.31 (≈ 0.823 µM)	
CCN(CC)c1cc2[nH]c(C3CCCCC3)nc2cc1NC(=O)c1ccc(N(C)C)cc1		12.5 (≈ 28.8 µM)	
COc1ccc(C(=O)Nc2cc3nc(C4CCCCC4)[nH]c3cc2N2CCCC2)cc1	> 100	6.25 (≈ 14.9 µM)	
CCCCOC(=O)Nc1cc2nc(C3CCCCC3)[nH]c2cc1N(CCC)CCC	> 100	6.25 (≈ 15.1 µM)	
CCN(CC)c1cc2[nH]c(C3CCCCC3)nc2cc1NC(=O)c1ccc(F)cc1	> 100	> 100	
CN(C)c1cc2[nH]c(C3CCCCC3)nc2cc1NC(=O)c1ccc(C(C)(C)C)cc1	> 100	1.56 (≈ 3.73 µM)	
CCN(CC)c1cc2[nH]c(C3CCCCC3)nc2cc1NC(=O)c1ccc(F)cc1F	> 100	> 100	
COCCOC(=O)Nc1cc2nc(C3CCCCC3)[nH]c2cc1N1CCCC1	> 100	3.13 (≈ 8.1 µM)	
CCOCCOC(=O)Nc1cc2nc(C3CCCCC3)[nH]c2cc1N1CCCC1	> 100	1.56 (≈ 3.89 µM)	
CCN(CC)c1cc2[nH]c(C3CCCCC3)nc2cc1NC(=O)NCc1ccccc1	> 100	> 100	
CCCCCC(=O)Nc1cc2nc(C3CCCCC3)[nH]c2cc1N(CC)CC		12.5 (≈ 32.5 µM)	
CCCCOC(=O)Nc1cc2nc(C3CCCCC3)[nH]c2cc1N(C)CCN(C)C	> 100	> 100	
CCCOCC(=O)Nc1cc2nc(C3CCCCC3)[nH]c2cc1N(CC)CC	> 100	25 (≈ 64.7 µM)	
CCN(CC)c1cc2[nH]c(C3CCCCC3)nc2cc1NC(=O)c1cccc(Br)c1	> 100	> 100	
CCCCNC(=O)Nc1cc2nc(C3CCCCC3)[nH]c2cc1N(C)C	> 100	6.25 (≈ 17.5 µM)	
CN(C)c1cc2[nH]c(C3CCCCC3)nc2cc1NC(=O)c1ccc(Br)cc1	> 100	0.31 (≈ 0.702 µM)	
CCCOCC(=O)Nc1cc2nc(C3CCCCC3)[nH]c2cc1N1CCCC1	> 100	12.5 (≈ 32.5 µM)	
NNC(=O)c1ccncc1 [ISONIAZID]		0.013 (≈ 0.0948 µM)	0.01 (≈ 0.0729 µM)
CCCCNC(=O)Nc1cc2nc(C3CCCCC3)[nH]c2cc1N1CCCC1	> 100	25 (≈ 65.2 µM)	
O=C(NCc1ccccc1)Nc1cc2nc(C3CCCCC3)[nH]c2cc1N1CCCC1	> 100	25 (≈ 59.9 µM)	

SMILES	IC50 (Vero) [mg/L]	MIC ([1]; H37Rv, 144 h) [mg/L]	MIC ([1]; W210, 144 h) [mg/L]
CCCCNC(=O)Nc1cc2nc(C3CCCCC3)[nH]c2cc1N(CC)CC	> 100	> 100	
CN(C)c1cc2[nH]c(C3CCCCC3)nc2cc1NC(=O)c1ccc(F)cc1F	> 100	0.31 (≈ 0.778 µM)	
CN(C)c1cc2[nH]c(C3CCCCC3)nc2cc1NC(=O)c1ccc(F)cc1	> 100	0.63 (≈ 1.66 µM)	
O=C(Nc1cc2nc(C3CCCCC3)[nH]c2cc1N1CCCC1)OCc1ccccc1		3.13 (≈ 7.48 µM)	
CN(C)c1cc2[nH]c(C3CCCCC3)nc2cc1NC(=O)c1cccs1	> 100	5 (≈ 13.6 µM)	
CCCOCC(=O)Nc1cc2nc(C3CCCCC3)[nH]c2cc1N(C)C	< 50	6.25 (≈ 17.4 µM)	
CCCc1ccc(C(=O)Nc2cc3nc(C4CCCCC4)[nH]c3cc2N(CC)CC)cc1		> 100	
CCCCCC(=O)Nc1cc2nc(C3CCCCC3)[nH]c2cc1N1CCCC1	> 100	6.25 (≈ 16.3 µM)	
CCCNC(=O)Nc1cc2nc(C3CCCCC3)[nH]c2cc1N(CC)CC	> 100	> 100	
CN(C)c1cc2[nH]c(C3CCCCC3)nc2cc1NC(=O)c1ccccc1	> 100	1.56 (≈ 4.3 µM)	
O=C(Nc1cc2nc(C3CCCCC3)[nH]c2cc1N1CCCC1)c1ccccc1	> 100	6.25 (≈ 16.1 µM)	
CCOCCOC(=O)Nc1cc2nc(C3CCCCC3)[nH]c2cc1N(CC)CC	> 100	1.56 (≈ 3.88 µM)	
CCCN(CCC)c1cc2[nH]c(C3CCCCC3)nc2cc1NC(=O)c1ccccc1	> 100	> 100	
O=C(CCc1ccccc1)Nc1cc2nc(C3CCCCC3)[nH]c2cc1N1CCCC1	> 100	12.5 (≈ 30 µM)	
CCCCCC(=O)Nc1cc2nc(C3CCCCC3)[nH]c2cc1N(C)C	> 100	1.25 (≈ 3.51 µM)	
CCCCOC(=O)Nc1cc2nc(C3CCCCC3)[nH]c2cc1N(CC)CC	> 100		1.25 (≈ 3.23 µM)
CCN(CC)c1cc2[nH]c(C3CCCCC3)nc2cc1NC(=O)c1ccc(C)cc1	> 100	12.5 (≈ 30.9 µM)	
CCCCOC(=O)Nc1cc2nc(C3CCCCC3)[nH]c2cc1N1CCCC1		0.39 (≈ 1.01 µM)	
C=Cc1cccc(C(=O)Nc2cc3nc(C4CCCCC4)[nH]c3cc2N(CC)CC)c1	> 100	25 (≈ 60 µM)	
O=C(Nc1cc2nc(C3CCCCC3)[nH]c2cc1N1CCCC1)OCC(F)(F)F	> 100	0.31 (≈ 0.755 µM)	
CN(C)c1cc2[nH]c(C3CCCCC3)nc2cc1NC(=O)OCc1ccccc1	> 100	0.16 (≈ 0.408 µM)	

SMILES	IC50 (Vero) [mg/L]	MIC ([1]; H37Rv, 144 h) [mg/L]	MIC ([1]; W210, 144 h) [mg/L]
Cc1ccc(C(=O)Nc2cc3nc(C4CCCCC4)[nH]c3cc2N2CCCC2)cc1	> 100	3.13 (≈ 7.78 µM)	
CN(C)c1cc2[nH]c(C3CCCCC3)nc2cc1NC(=O)c1ccco1	> 100	6.25 (≈ 17.7 µM)	
CCN(CC)c1cc2[nH]c(C3CCCCC3)nc2cc1NC(=O)OCCOCCOC	> 100	12.5 (≈ 28.9 µM)	
CCCNC(=O)Nc1cc2nc(C3CCCCC3)[nH]c2cc1N1CCCC1	> 100	100 (≈ 271 µM)	
CCCc1ccc(C(=O)Nc2cc3nc(C4CCCCC4)[nH]c3cc2N(C)C)cc1	> 100	0.63 (≈ 1.56 µM)	
CCCN(CCC)c1cc2[nH]c(C3CCCCC3)nc2cc1NC(=O)OCc1ccccc1	> 100	> 100	
CCN(CC)c1cc2[nH]c(C3CCCCC3)nc2cc1NC(=O)OCC(F)(F)F	> 100	1.56 (≈ 3.78 µM)	
CCN(CC)c1cc2[nH]c(C3CCCCC3)nc2cc1NC(=O)c1ccc(OC)cc1		1.56 (≈ 3.71 µM)	
CN(C)c1cc2[nH]c(C3CCCCC3)nc2cc1NC(=O)c1cccc(Br)c1	> 100	3.13 (≈ 7.09 µM)	
CCOCCOC(=O)Nc1cc2nc(C3CCCCC3)[nH]c2cc1N(C)C	> 100	0.31 (≈ 0.828 µM)	
CCN(CC)c1cc2[nH]c(C3CCCCC3)nc2cc1NC(=O)c1ccc(Br)cc1	> 100	100 (≈ 213 µM)	
O=C(Nc1cc2nc(C3CCCCC3)[nH]c2cc1N1CCCC1)c1ccc(Br)cc1	> 100	1.56 (≈ 3.34 µM)	
CCCCOC(=O)Nc1cc2nc(C3CCCCC3)[nH]c2cc1N(CC)CCN(C)C	> 100	100 (≈ 233 µM)	
CCN(CC)c1cc2[nH]c(C3CCCCC3)nc2cc1NC(=O)c1ccc(OC(F)(F)F)cc1	> 100	> 100	
CCN(CC)c1cc2[nH]c(C3CCCCC3)nc2cc1NC(=O)c1cnccn1	> 100	10 (≈ 25.5 µM)	
CCOc1ccc(C(=O)Nc2cc3nc(C4CCCCC4)[nH]c3cc2N(CC)CC)cc1	> 100	> 100	
CCCC(C)OC(=O)Nc1cc2nc(C3CCCCC3)[nH]c2cc1N(CC)CC (stereo not drawn)	> 100	> 50	
COc1ccc(CC(=O)Nc2cc3nc(C4CCCCC4)[nH]c3cc2N(C)C)cc1	> 100	> 100	
CCCCOC(=O)Nc1cc2nc(C3CCCCC3)[nH]c2cc1N(CC)CCN(CC)CC	> 50	50 (≈ 109 µM)	
CCc1ccc(C(=O)Nc2cc3nc(C4CCCCC4)[nH]c3cc2N(CC)CC)cc1	> 100	1.56 (≈ 3.73 µM)	

— ChEMBL document CHEMBL3124890, “SAR studies on trisubstituted benzimidazoles as inhibitors of Mtb FtsZ for the development of novel antitubercular agents” (J Med Chem, 2013)
